What all share (format): functional
In assay [1] the test system is Mus musculus. Briefly: Analgesic activity was measured on phenylquinone writhing in mice at 128 mg/kg subcutaneous dose. The following applies: sc. The gist of the method:
(§1)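 Male Swiss albino mice, 18-22 g, five per group. Compound suspended in physiological saline with Tween 80 and given sc. 30 min later, 0.03% phenyl-p-benzoquinone given ip at 0.1 mL/10 g body weight. Total writhes per animal counted against a vehicle-treated control group. % change = (writhes treated/writhes control) × 100 − 100.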

In a further assay the test system is Trichomonas vaginalis. The experiment in a line: Compound was measured as concentration of compound required for 90% growth inhibition of Trichomonas vaginalis. In outline: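 Tube dilution in modified TYM basal medium, with compound added in µg/mL of medium. Inoculum 1 × 10^5/mL T. vaginalis trophozoites pre-grown 48 h in the same medium. Incubated 24 and 48 h at 35 °C. Aliquots diluted in saline with 1% formaldehyde and counted in a Speirs-Levy chamber. MIC is the lowest concentration giving 90% growth inhibition.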

The test system of assay [2] is Mus musculus. Briefly: Analgesic activity was measured on phenylquinone writhing in mice at 64 mg/kg subcutaneous dose. The following applies: sc. The gist of the method:
as §1
On the technique in general: In writhing tests, fewer writhes than in controls are read as antinociception.

For assay [3], the system named is Mus musculus. The experiment in a line: Analgesic activity was measured of phenylquinone writhing in mice at 16 mg/kg subcutaneous dose. The settings on record: sc. In outline:
as §1

Assay [4] deals with Mus musculus. The experiment in a line: Analgesic activity was measured of phenylquinone writhing in mice at 4 mg/kg subcutaneous dose. The settings on record: sc. The gist of the method: as §1
Assay [5] deals with Mus musculus. Briefly: Analgesic activity was measured of phenylquinone writhing in mice at 8 mg/kg subcutaneous dose. The settings on record: sc. The gist of the method: as §1
In assay [6] the test system is Mus musculus. The experiment in a line: Analgesic activity was measured of phenylquinone writhing in mice at 32 mg/kg subcutaneous dose. The following applies: sc. In outline:
as §1

In assay [7] the test system is Mus musculus. The experiment in a line: Analgesic activity was measured of phenylquinone writhing in mice at 64 mg/kg subcutaneous dose. The settings on record: sc. In outline:
as §1

Assay [8] has as its system Mus musculus. Briefly: Analgesic activity was measured on phenylquinone writhing in mice at 50 mg/kg subcutaneous dose. The settings on record: sc. In outline: as §1
Assay [9] deals with Mus musculus. Briefly: Analgesic activity was measured on phenylquinone writhing in mice at 56 mg/kg subcutaneous dose. The settings on record: sc. The gist of the method: as §1

Eight compounds from ChEMBL document CHEMBL1121818, “Some reactions of 1,4-dihydropyridines with organic azides. Synthesis of 2,7-diazabicyclo[4.1.0]hept-3-enes with analgesic and antiprotozoal activity” (1981) can be followed below.

The compound `O=S(=O)(c1ccccc1)N1[C@@H]2CC=CN[C@@H]21` (stereo partly drawn) came in with an inhibition in vivo at 128 mg/kg in the assay with Mus musculus [1] of 47%.
With `CC(=O)Nc1ccc(S(=O)(=O)N2[C@@H]3CC=CN(C)[C@@H]32)cc1` (stereo partly drawn), the MIC against Trichomonas vaginalis is < 10 µg/mL. This compound had an inhibition in vivo at 128 mg/kg in the assay with Mus musculus [1] of 95%.
The like results for `CN1C=CC[C@@H]2[C@H]1N2S(C)(=O)=O` (stereo partly drawn) were, in that order, < 10 µg/mL and 50%.
Regarding `CN1C=CC[C@@H]2[C@H]1N2C#N`, the inhibition in vivo at 64 mg/kg with Mus musculus [2] came out at 86%. In the assay on Trichomonas vaginalis, the MIC was < 10 µg/mL.
Consider `CN1C=CC[C@@H]2[C@H]1N2S(=O)(=O)c1ccc(N)cc1` (stereo partly drawn), for which at 16 mg/kg the inhibition in vivo with Mus musculus [3] was 45%. Moreover, the MIC against Trichomonas vaginalis is < 10 µg/mL. In addition, in the assay on Mus musculus [4], the inhibition in vivo at 4 mg/kg amounted to 23%. The inhibition in vivo at 8 mg/kg with Mus musculus [5] came out at 40%. Further, in the assay on Mus musculus [1], the inhibition in vivo at 128 mg/kg was 97%. The compound also gave an inhibition in vivo at 32 mg/kg with Mus musculus [6] of 69%. 64 mg/kg produced 78% inhibition in vivo with Mus musculus [7].
Turning to `CN1C=CC[C@@H]2[C@H]1N2S(=O)(=O)c1ccccc1` (stereo partly drawn), the inhibition in vivo at 64 mg/kg in the assay with Mus musculus [2] worked out at 92%. Moreover, the MIC against Trichomonas vaginalis was < 10 µg/mL.
Compound `CC(=O)Oc1ccccc1C(=O)O` [ASPIRIN] had an inhibition in vivo at 50 mg/kg in the assay with Mus musculus [8] of 50%.
Consider `CCC(=O)O[C@](Cc1ccccc1)(c1ccccc1)[C@H](C)CN(C)C` [PROPOXYPHENE], for which at 56 mg/kg the inhibition in vivo with Mus musculus [9] was 50%.

The inhibition in vivo is how much of the control response was suppressed. A lower inhibition in vivo goes with a weak effect. What is called MIC is the smallest concentration in the dilution series that meets the test's criterion for growth inhibition. Low readings indicate greater potency, high ones weaker potency.
